Experimental data from ChEMBL document CHEMBL3526146, “In vitro and in vivo metabolism and pharmacokinetics of BMS-562086, a potent and orally bioavailable corticotropin-releasing factor-1 receptor antagonist” (Drug Metab Dispos, 2012).

Legend:
[1] = Drug metabolism in rat hepatocytes assessed as DPH-124921 metabolite level at 25 uM after 3 hrs by LC-MS/MS analysis; assay type: ADME, cell-based, Hepatocyte
Procedure, shortened: (§1)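 Hepatocytes checked for viability by trypan blue exclusion, then diluted in Krebs-Henseleit buffer to 1.0 × 10^6 cells/ml. Incubated in duplicate with 25 µM compound at 37°C for 3 h on an orbital shaker (80 rpm) under 95/5 O2/CO2. Negative control had no cells. Stopped with ice-cold acetonitrile, sonicated, centrifuged; supernatant analysed by LC/MS/MS.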

[2] = Drug metabolism in beagle dog hepatocytes assessed as DPH-124921 metabolite level at 25 uM after 3 hrs by LC-MS/MS analysis; assay type: ADME, cell-based, Canis lupus familiaris, Hepatocyte
Procedure, shortened: (§2)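 Mouse, rat, dog, monkey and human hepatocytes (trypan blue viability checked) at 1.0×10^6 cells/ml in Krebs-Henseleit buffer were incubated with 25 µM compound, in duplicate. Conditions were 37°C, 95/5 O2/CO2, orbital shaking, 3 h. 7-Ethoxycoumarin and 7-hydroxycoumarin (100 µM) served as positive controls, with a cell-free negative control. Reactions were quenched with ice-cold acetonitrile, then sonicated and centrifuged; supernatants were analysed by LC/MS/MS.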

[3] = Drug metabolism in human cryopreserved hepatocytes assessed as DPH-124921 metabolite level at 25 uM after 3 hrs by LC-MS/MS analysis; assay type: ADME, cell-based, Hepatocyte; procedure, shortened: as §1
[4] = Drug metabolism in rat hepatocytes assessed as BMS-572273 metabolite level at 25 uM after 3 hrs by LC-MS/MS analysis; assay type: ADME, cell-based, Hepatocyte; procedure, shortened: as §1
[5] = Drug metabolism in beagle dog hepatocytes assessed as BMS-572273 metabolite level at 25 uM after 3 hrs by LC-MS/MS analysis; assay type: ADME, cell-based, Canis lupus familiaris, Hepatocyte; procedure, shortened: as §2
[6] = Drug metabolism in cynomolgus monkey cryopreserved hepatocytes assessed as BMS-572273 metabolite level at 25 uM after 3 hrs by LC-MS/MS analysis; assay type: ADME, cell-based, Macaca fascicularis, Hepatocyte; procedure, shortened: as §2
[7] = Drug metabolism in human cryopreserved hepatocytes assessed as BMS-572273 metabolite level at 25 uM after 3 hrs by LC-MS/MS analysis; assay type: ADME, cell-based, Hepatocyte; procedure, shortened: as §1
[8] = Drug metabolism in mouse liver microsomes at 100 uM after 1 hr in presence of NADPH; assay type: ADME
Procedure, shortened: (§3)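 Liver microsomes (1 mg/ml protein) in 100 mM phosphate buffer with 100 µM test compound. Reaction started by adding NADPH (1 mM), then run at 37°C for 1 h in a shaking water bath, in duplicate. Controls lacked microsomal protein or NADPH; 7-ethoxycoumarin (100 µM) was the positive control. Metabolites identified by LC/MS/MS.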

[9] = Drug metabolism in cynomolgus monkey liver microsomes at 100 uM after 1 hr in presence of NADPH; assay type: ADME, Macaca fascicularis
Procedure, shortened: (§4)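 Mouse, rat, dog, monkey and human liver microsomes (1 mg/ml protein) were incubated with 100 µM compound in 100 mM phosphate buffer. Reactions were started with 1 mM NADPH and run 1 h at 37°C in duplicate. Controls lacked protein or NADPH, plus a 7-ethoxycoumarin (100 µM) positive control. Metabolites were identified by LC/MS/MS.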

Liver microsome [10] = assay: Drug metabolism in human liver microsomes at 100 uM after 1 hr in presence of NADPH; assay type: ADME; procedure, shortened: as §3
Liver microsome [11] = assay: Drug metabolism in rat liver microsomes assessed as DPH-123554 metabolite level at 100 uM after 1 hr in presence of NADPH; assay type: ADME; procedure, shortened: as §3
Liver microsome [12] = assay: Drug metabolism in beagle dog liver microsomes assessed as DPH-123554 metabolite level at 100 uM after 1 hr in presence of NADPH; assay type: ADME, Canis lupus familiaris; procedure, shortened: as §4
[13] = Drug metabolism in cynomolgus monkey liver microsomes assessed as DPH-123554 metabolite level at 100 uM after 1 hr in presence of NADPH; assay type: ADME, Macaca fascicularis; procedure, shortened: as §4
Liver microsome [14] = assay: Drug metabolism in human liver microsomes assessed as DPH-123554 metabolite level at 100 uM after 1 hr in presence of NADPH; assay type: ADME; procedure, shortened: as §3
[15] = Drug metabolism in mouse liver microsomes assessed as DPH-124921 metabolite level at 100 uM after 1 hr in presence of NADPH; assay type: ADME; procedure, shortened: as §3
Liver microsome [16] = assay: Drug metabolism in dog liver microsomes assessed as DPH-124921 metabolite level at 100 uM after 1 hr in presence of NADPH; assay type: ADME, Canis lupus familiaris; procedure, shortened: as §4
[17] = Drug metabolism in cynomolgus monkey liver microsomes assessed as DPH-124921 metabolite level at 100 uM after 1 hr in presence of NADPH; assay type: ADME, Macaca fascicularis; procedure, shortened: as §4
Liver microsome [18] = assay: Drug metabolism in human liver microsomes assessed as DPH-124921 metabolite level at 100 uM after 1 hr in presence of NADPH; assay type: ADME; procedure, shortened: as §3
[19] = Drug metabolism in mouse liver microsomes assessed as BMS-572273 metabolite level at 100 uM after 1 hr in presence of NADPH; assay type: ADME; procedure, shortened: as §3
Liver microsome [20] = assay: Drug metabolism in rat liver microsomes assessed as BMS-572273 metabolite level at 100 uM after 1 hr in presence of NADPH; assay type: ADME; procedure, shortened: as §3
Liver microsome [21] = assay: Drug metabolism in dog liver microsomes assessed as BMS-572273 metabolite level at 100 uM after 1 hr in presence of NADPH; assay type: ADME, Canis lupus familiaris; procedure, shortened: as §4
[22] = Drug metabolism in cynomolgus monkey liver microsomes assessed as BMS-572273 metabolite level at 100 uM after 1 hr in presence of NADPH; assay type: ADME, Macaca fascicularis; procedure, shortened: as §4
[23] = Detection of compound level in beagle dog hepatocytes treated with 25 uM of BMS-562086 after 3 hrs by LC-MS/MS analysis; assay type: ADME, cell-based, Canis lupus familiaris, Hepatocyte; procedure, shortened: as §2
[24] = Detection of compound level in cynomolgus monkey cryopreserved hepatocytes treated with 25 uM of BMS-562086 after 3 hrs by LC-MS/MS analysis; assay type: ADME, cell-based, Macaca fascicularis, Hepatocyte; procedure, shortened: as §2
[25] = Drug metabolism in mouse hepatocytes at 25 uM after 3 hrs by LC-MS/MS analysis; assay type: ADME, cell-based, Hepatocyte; procedure, shortened: as §1
[26] = Drug metabolism in rat hepatocytes at 25 uM after 3 hrs by LC-MS/MS analysis; assay type: ADME, cell-based, Hepatocyte; procedure, shortened: as §1
[27] = Drug metabolism in human cryopreserved hepatocytes at 25 uM after 3 hrs by LC-MS/MS analysis; assay type: ADME, cell-based, Hepatocyte; procedure, shortened: as §1
[28] = Drug metabolism in rat hepatocytes assessed as DPH-123554 metabolite level at 25 uM after 3 hrs by LC-MS/MS analysis; assay type: ADME, cell-based, Hepatocyte; procedure, shortened: as §1
[29] = Drug metabolism in beagle dog hepatocytes assessed as DPH-123554 metabolite level at 25 uM after 3 hrs by LC-MS/MS analysis; assay type: ADME, cell-based, Canis lupus familiaris, Hepatocyte; procedure, shortened: as §2
[30] = Drug metabolism in cynomolgus monkey cryopreserved hepatocytes assessed as DPH-123554 metabolite level at 25 uM after 3 hrs by LC-MS/MS analysis; assay type: ADME, cell-based, Macaca fascicularis, Hepatocyte; procedure, shortened: as §2
[31] = Drug metabolism in human cryopreserved hepatocytes assessed as DPH-123554 metabolite level at 25 uM after 3 hrs by LC-MS/MS analysis; assay type: ADME, cell-based, Hepatocyte; procedure, shortened: as §1
Liver microsome [32] = assay: Detection of compound level in rat liver microsomes treated with 100 uM of BMS-562086 after 1 hr by LC-MS/MS analysis
Liver microsome [33] = assay: Detection of compound level in beagle dog liver microsomes treated with 100 uM of BMS-562086 after 1 hr by LC-MS/MS analysis
[34] = Detection of compound level in cynomolgus monkey liver microsomes treated with 100 uM of BMS-562086 after 1 hr by LC-MS/MS analysis

Measured: Drug metabolism

CC[C@@H](C)Nc1nc(C)nc2c(-c3ccc(OC)nc3C)c(C)nn12 [PEXACERFONT]
metabolite_detected: all assays above
